A selection: hits, their analogues and other compounds. The true share with any hit is near 3.8%.
Hep lipid drop: hepatic lipid droplet formation modulation; AML12 mouse hepatocytes, oleate lipid droplets, BODIPY imaging; inhibition, % at 6.5 µM; 0.4% of 240,000 active;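 active = lipid droplet intensity inhibited by at least 50%, with more than 500 cells counted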
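Assay system: AML12 hepatocytes (mouse) / Also added: 100 µM oleic acid challenge / Times: overnight treatment with compound plus oleate / Detection: high-content imaging of BODIPY-stained droplets and DAPI nuclei / Evaluation: % inhibition of lipid droplet signal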
RGS4 block: inhibitors of human RGS4 | P49798 | HEK293 M3R/RGS4 inducible, Fluo-4 calcium flux; stronger effect = higher value; triggered by carbachol at its EC20 | B-score at 10 µM | 0.45% of 310,000 active;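 active = B-score, a plate-corrected calcium signal, over three deviations above library mean, with baseline fluorescence within five deviations of library mean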;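 note: RGS4 expression induced by doxycycline in cells with stable M3 receptor; B-score is computed from the integrated fluorescence ratio over baseline after carbachol; higher B-score means a larger calcium signal and so more RGS4 inhibition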
MrgX1 antag: human MrgX1 receptor antagonism, primary screen. Q96LB2. MRGX1-HEK293 calcium flux, Fluo-4, BAM8-22 antagonism; stronger effect = lower value. B-score at 10 µM. 1.3% of 310,000 active;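 active = calcium-response B-score plate-corrected more than 3 library SD below zero, starting fluorescence within 5 deviations, no agonist response on first addition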;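 note: peak minus trough fluorescence over baseline after final BAM8-22 challenge near maximal dose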
Target sequence (Q96LB2 whole entry, looked up): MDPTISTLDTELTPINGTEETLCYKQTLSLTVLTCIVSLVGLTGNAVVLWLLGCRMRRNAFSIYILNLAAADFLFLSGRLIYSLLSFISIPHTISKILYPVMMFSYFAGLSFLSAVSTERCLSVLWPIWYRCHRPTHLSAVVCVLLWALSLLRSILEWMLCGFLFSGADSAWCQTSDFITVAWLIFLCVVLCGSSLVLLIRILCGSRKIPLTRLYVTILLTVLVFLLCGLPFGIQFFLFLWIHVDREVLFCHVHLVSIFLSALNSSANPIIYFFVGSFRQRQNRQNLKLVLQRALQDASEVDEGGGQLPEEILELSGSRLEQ
RGS4 pot: RGS4 potentiation or activation | HEK293 M3R/inducible RGS4, carbachol calcium flux Fluo4; stronger effect = lower value | B-score at 10 µM | 0.92% of 310,000 active;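 active = B-score of the integrated calcium signal more than 4 SD below the library mean, with starting fluorescence not abnormally high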;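 note: negative B-score means reduced calcium response which marks RGS4 activation or potentiation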
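System – HEK293 FlpIn-TREx cells, stable M3R, doxycycline-inducible RGS4 · Reagent – ECmax carbachol challenge · Times – compound preincubation 20 min at room temperature before agonist · Technique – Fluo4 fluorescence kinetic imaging of calcium · Measure – B score of integrated Fluo4 ratio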
MrgX1 agonist: agonists of human MrgX1 receptor; MrgX1-HEK293 cells, Fluo-4 calcium fluorescence, agonist mode; stronger effect = higher value; 0.44% of 310,000 active; AID 588627; B-score at 10 µM; Q96LB2;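 active = calcium response B-score plate-corrected fluorescence ratio at least 3 library SD, with starting fluorescence B-score inside 5 SD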
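Assay system: MrgX1-expressing HEK293 cells / Amount: fifteen thousand cells per well / Doses: test compound in the initial addition of three / Timing: cells plated overnight, dye loaded 0.5 h 37 °C, 0.5 h room temperature / Technique: kinetic calcium dye fluorescence, Fluo-4 NW / Control set: positive and negative controls per plate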
MrgX1 allo act: human MrgX1 positive allosteric modulation, primary screen; B-score at 10 µM; MrgX1-HEK293, Fluo-4 calcium flux, FDSS; stronger effect = higher value; 0.63% of 310,000 active; Q96LB2;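 active = plate-corrected calcium response at least 3 library SD above typical, normal starting fluorescence, not activating the receptor alone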;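 note: compound read alongside a low EC10 to EC30 dose of BAM8-22 agonist; peak minus trough fluorescence over baseline measured at the second addition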
RGS4 activ val: RGS4 activation, validation assay; shares compounds with RGS4 pot; HEK293 M3R/RGS4 inducible, carbachol calcium flux Fluo4; inhibition, % at 10 µM; 89% of 1,100 active;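 active = inhibition above 3 SD of the buffer control wells, cut at about 41% in these data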;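 note: signal is the integrated peak-minus-minimum Fluo4 fluorescence over baseline ratio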
M3R Ca counter: RGS4 activator counter-screen hit in non-induced cells. shares compounds with RGS4 pot. 82% of 1,100 active. inhibition, % at 10 µM. HEK293 M3R non-induced RGS4, Fluo4 calcium flux; after carbachol challenge at its EC90;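 active = inhibition exceeding 3 SD of buffer-only control wells, cut at about 26% in these data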;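 note: percent drop in integrated peak-minus-baseline over baseline Fluo4 ratio after carbachol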
* marks the source's active call; other numbers are inactive results; i = inactive; · = no result shown.

SMILES	Hep lipid drop	RGS4 block	MrgX1 antag	RGS4 pot	MrgX1 agonist	MrgX1 allo act	RGS4 activ val	M3R Ca counter
CCOCCn1ccc2c(OCC(=O)NCc3ccccc3)cccc2c1=O	·	i	i	i	i	i	·	·
CCOC(=O)N1CCc2c(sc3c2C(=O)NC(c2ccccc2)N3)C1 (configuration not stated)	·	i	i	i	i	i	·	·
Cc1c(Cl)cccc1-n1nnnc1-c1cccs1	-3	i	i	i	i	i	·	·
COc1cc2cc(CN(CCCN3CCOCC3)C(=O)Nc3ccc(F)cc3)c(=O)[nH]c2cc1OC	-12	i	i	i	i	i	·	·
c1ccc(CC2CCN(C3=Nc4cccc5cccc3c45)CC2)cc1	29	i	-5.7*	-9.1*	i	i	94*	98*
N#Cc1c(N2CCN(C(=O)c3ccccc3)CC2)nc(-c2ccccc2)c2c1CCCC2	-31	i	i	-7.9*	i	i	90*	54*
CC(=O)Nc1c2c3c(cccc3n(C)c1=O)C(=O)c1ccccc1-2	·	i	i	-8.6*	i	i	53*	0
S=C(NCCc1ccccc1)N1CCc2ccccc2C1	10	i	i	i	i	i	·	·
O=C(CCS(=O)(=O)c1cccs1)Nc1ccc(C(=O)NC2CCN(Cc3ccccc3)CC2)cc1	26	i	i	i	i	i	·	·
CCCN1CCc2c(sc(NC(=O)c3ccc(S(=O)(=O)N(C)c4ccccc4)cc3)c2C(=O)NC)C1	-2	i	i	-9.5*	i	i	84*	52*
CCc1noc(C)c1C(=O)N1CCN(S(=O)(=O)c2ccc(Br)cc2)CC1	·	i	i	i	i	i	·	·
CCN1CCN(C(=O)/C(C#N)=C/c2ccc(OC(F)F)cc2)CC1	2	i	i	i	i	i	·	·
COc1ccc(C2CC(=O)c3cnc(N4CCN(Cc5ccccc5)CC4)nc3C2)cc1 (configuration not stated)	-6	i	i	i	i	i	·	·
COC(=O)c1sc(-c2ccc(Cl)cc2)cc1N	1	i	i	-7.7*	i	i	0	0
COc1ccc2nc(C)cc(SCC(=O)N/N=C/c3ccc(O)c(O)c3)c2c1	1	i	i	-13*	i	i	0	0
COc1cc(CNCc2cccs2)ccc1OCC(=O)NC(C)(C)C	·	i	i	-8*	i	i	46*	84*
O=C(CN1C(=O)NC2(CCCC2)C1=O)Nc1ccccc1F	-6	i	i	i	i	i	·	·
COc1ccc(/C=N/NC(=O)Cc2csc(Nc3cccc(C(F)(F)F)c3)n2)cc1C	·	i	i	i	i	i	·	·
CC(C)(C)c1csc(NC(=O)c2cccs2)n1	19	i	i	-8.2*	i	i	0	0
CC(C)(C)SCCNC(=O)/C=C/c1cccc([N+](=O)[O-])c1	5	i	i	i	i	i	·	·
CC(=O)c1ccc(OCCNS(=O)(=O)c2ccc(-n3cnnn3)c(C)c2)cc1	-9	i	i	i	i	i	·	·
N#Cc1ccccc1Cn1cc(/C=N/Nc2ccc([N+](=O)[O-])cn2)c2ccccc21	22	i	-6.2*	-11*	i	i	78*	84*
CC(=O)N1c2ccccc2Sc2ccccc21	-2	i	i	i	i	i	·	·

Source: PubChem BioAssay (several laboratories)
